Source: ChEMBL document CHEMBL4316593 (Eur J Med Chem, 2019)
Active and inactive are the calls of the source. No cut-off for these calls is given here.

Assays:
[1] = Inhibition of RTK/PI3K/AKT/mTOR signaling in human U87 cells assessed as down regulation of GPATCH11 gene expression at cytotoxic IC50 measured after 48 hrs relative to control; type: cell-based; conditions: U-87MG ATCC
Procedure, shortened: (§1)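 U87 cells grown in MEM with 10% FBS at 37°C, 5% CO2. Cells exposed to IC50 of test compound for 48 hrs, alongside untreated and cisplatin controls, each condition in triplicate. RNA isolated and profiled; differential expression called with DESeq2 (q-value < 0.05, fold change > 1.5), fold change versus untreated.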

[2] = system: U-87 MG; assay: Induction of apoptosis in human U87 cells assessed as change in ITPR1 gene expression at cytotoxic IC50 measured after 48 hrs […] relative to control; type: functional, U-87MG ATCC; procedure, shortened: as §1
[3] = Inhibition of RTK/PI3K/AKT/mTOR signaling in human U87 cells assessed as up regulation of EPS8 like 2 gene expression at cytotoxic IC50 measured after 48 hrs relative to control; type: cell-based; conditions: U-87MG ATCC
Procedure, shortened: (§2)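 Cells were exposed for 48hrs at 37°C in humidified 5% CO₂ to the compound at its previously determined IC₅₀, with Cisplatin at its IC₅₀ and an untreated negative control alongside. Each condition was run in triplicate. RNA was isolated from all samples by the same protocol. Genes were called differentially expressed by DESeq2 at q-value < 0.05 and fold change > 1.5.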

[4] = Inhibition of RTK/PI3K/AKT/mTOR signaling in human U87 cells assessed as up regulation of STC2 gene expression at cytotoxic IC50 measured after 48 hrs relative to control; type: cell-based; conditions: U-87MG ATCC
[5] = Inhibition of RTK/PI3K/AKT/mTOR signaling in human U87 cells assessed as up regulation of KDM5B gene expression at cytotoxic IC50 measured after 48 hrs relative to control; type: cell-based; conditions: U-87MG ATCC; procedure, shortened: as §2
[6] = system: U-87 MG; assay: Cell cycle arrest in human U87 cells assessed as change in YWHAG gene expression at cytotoxic IC50 measured after 48 hrs […] relative to control; type: functional, U-87MG ATCC
Procedure, shortened: (§3)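 U87 expression profiling. Cells incubated 48hrs at 37°C, 5% CO₂ with the IC₅₀ concentration, alongside a cisplatin and an untreated control, in triplicate. RNA was isolated by one common protocol and profiled. DEGs were called with DESeq2 (q < 0.05, fold change > 1.5) and expressed as fold change versus untreated.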

[7] = system: U-87 MG; assay: Cell cycle arrest in human U87 cells assessed as change in MDM2 gene expression at cytotoxic IC50 measured after 48 hrs […] relative to control; type: functional, U-87MG ATCC; procedure, shortened: as §3
[8] = system: U-87 MG; assay: Induction of apoptosis in human U87 cells assessed as change in GADD45B gene expression at cytotoxic IC50 measured after 48 hrs […] relative to control; type: functional, U-87MG ATCC; procedure, shortened: as §1
[9] = system: U-87 MG; assay: Cell cycle arrest in human U87 cells assessed as change in CREBBP gene expression at cytotoxic IC50 measured after 48 hrs […] relative to control; type: functional, U-87MG ATCC; procedure, shortened: as §3
[10] = Inhibition of RTK/PI3K/AKT/mTOR signaling in human U87 cells assessed as down regulation of LAMA2 gene expression at cytotoxic IC50 measured after 48 hrs relative to control; type: cell-based; conditions: U-87MG ATCC; procedure, shortened: as §1
[11] = Inhibition of RTK/PI3K/AKT/mTOR signaling in human U87 cells assessed as up regulation of AGRN gene expression at cytotoxic IC50 measured after 48 hrs relative to control; type: cell-based; conditions: U-87MG ATCC; procedure, shortened: as §2
[12] = Inhibition of RTK/PI3K/AKT/mTOR signaling in human U87 cells assessed as down regulation of NLRC5 gene expression at cytotoxic IC50 measured after 48 hrs relative to control; type: cell-based; conditions: U-87MG ATCC; procedure, shortened: as §2
[13] = system: LN-229; assay: Cell cycle arrest in human LN229 cells assessed as accumulation at G1/S-phase at cytotoxic IC50 measured after 48 hrs by propidium iodide staining based fluorescence cell imaging analysis; type: functional
Procedure, shortened: (§4)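 Cell cycle by PI staining. Cells seeded at 1×10^6 and grown overnight at 37°C, 5% CO₂, then exposed for 48hrs at their IC₅₀ concentration, with DMSO and cisplatin controls. Cells were trypsinized, washed in cold PBS and fixed in 70% ethanol at 4°C for 30 min. They were stained with PI in Triton X-100/RNase for 15 min at 37°C and imaged by fluorescence microscopy. Reported as mean ± S.E.M of triplicates.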

[14] = system: U-87 MG; assay: Induction of apoptosis in human U87 cells assessed as change in FOS gene expression at cytotoxic IC50 measured after 48 hrs […] relative to control; type: functional, U-87MG ATCC; procedure, shortened: as §1
[15] = system: U-87 MG; assay: Induction of DNA damage in human U87 cells assessed as change in PLK3 gene expression at cytotoxic IC50 measured after 48 hrs […] relative to control; type: functional, U-87MG ATCC; procedure, shortened: as §3
[16] = system: U-87 MG; assay: Induction of apoptosis in human U87 cells assessed as change in TNFRSF10C gene expression at cytotoxic IC50 measured after 48 hrs […] relative to control; type: functional, U-87MG ATCC; procedure, shortened: as §1
[17] = Inhibition of RTK/PI3K/AKT/mTOR signaling in human U87 cells assessed as up regulation of T-cell lymphoma invasion and metastasis 1 gene expression at cytotoxic IC50 measured after 48 hrs relative to control; type: cell-based
[18] = Inhibition of RTK/PI3K/AKT/mTOR signaling in human U87 cells assessed as up regulation of QSOX2 gene expression at cytotoxic IC50 measured after 48 hrs relative to control; type: cell-based; conditions: U-87MG ATCC; procedure, shortened: as §2
[19] = Inhibition of RTK/PI3K/AKT/mTOR signaling in human U87 cells assessed as up regulation of ras homolog family member Q gene expression at cytotoxic IC50 measured after 48 hrs relative to control; type: cell-based; conditions: U-87MG ATCC
[20] = Inhibition of RTK/PI3K/AKT/mTOR signaling in human U87 cells assessed as up regulation of ZNF395 gene expression at cytotoxic IC50 measured after 48 hrs relative to control; type: cell-based; conditions: U-87MG ATCC
[21] = system: LN-229; assay: Cytotoxicity against human LN229 cells assessed as reduction in cell proliferation measured after 48 hrs by trypan blue dye-based cell counting analysis; conditions: LN-229, 48 h
[22] = system: LN-229; assay: Cell cycle arrest in human LN229 cells assessed as decrease in accumulation at S-phase at cytotoxic IC50 measured after 48 hrs by propidium iodide staining based fluorescence cell imaging analysis; type: functional; procedure, shortened: as §4
[23] = Inhibition of RTK/PI3K/AKT/mTOR signaling in human U87 cells assessed as down regulation of CCDC186 gene expression at cytotoxic IC50 measured after 48 hrs relative to control; type: cell-based; conditions: U-87MG ATCC; procedure, shortened: as §1
[24] = Inhibition of RTK/PI3K/AKT/mTOR signaling in human U87 cells assessed as down regulation of POP4 gene expression at cytotoxic IC50 measured after 48 hrs relative to control; type: cell-based; conditions: U-87MG ATCC; procedure, shortened: as §2
[25] = system: U-87 MG; assay: Induction of apoptosis in human U87 cells assessed as decrease in caspase-3/7 activation at cytotoxic IC50 measured after 5 hrs by caspase-glo 3/7 luminescence assay relative to control; type: functional, U-87MG ATCC; set-up: scale not given: the % may be the effect or the level left
Procedure, shortened: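 Cells grown overnight in 96-well format, then given IC50 for 5 hrs at 37°C, 5% CO2, with negative, positive and blank (medium+DMSO+dye) wells. Equilibrated 30 min at room temperature, Caspase-Glo 3/7 reagent added 1:1 in the dark, luminescence read at 1 hr. Fold change = (test−blank)/(control−blank). Triplicate measurements, at least two independent experiments.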

[26] = Inhibition of RTK/PI3K/AKT/mTOR signaling in human U87 cells assessed as down regulation of MAP2 gene expression at cytotoxic IC50 measured after 48 hrs relative to control; type: cell-based; conditions: U-87MG ATCC; procedure, shortened: as §2

CC(=O)C(=NNc1ccccc1C#N)C(C)=O
log2FC [1]: -1.69 | log2FC [2]: -3.437 | log2FC [3]: 0.818 | log2FC [4]: 3.02 | log2FC [5]: 0.553 | fold change (FC) [6]: -0.7503 | fold change (FC) [7]: 1.471 | log2FC [8]: -2.899 | fold change (FC) [9]: -1.086 | log2FC [10]: -1.14 | log2FC [11]: 0.578 | log2FC [12]: -1.26 | Activity [13]: Active | log2FC [14]: -3.569 | fold change (FC) [15]: 1.714 | log2FC [16]: 3.078 | log2FC [17]: 0.812 | log2FC [18]: 0.599 | log2FC [19]: 0.702 | log2FC [20]: 1.89 | IC50 [21]: 87 µM | Activity [22]: Active | log2FC [23]: -0.865 | log2FC [24]: -0.816 | Activity [25]: 60.2% | log2FC [26]: -1.55
